Test results reported in ChEMBL document CHEMBL4002637, “Synthesis, characterization, in vitro SAR and in vivo evaluation of N,N'bisnaphthylmethyl 2-alkyl substituted imidazolium salts against NSCLC” (Bioorg Med Chem Lett, 2017).
Active and inactive are the calls of the source. The calls are words filed in the database; no cut-off is given here.

How the values were obtained:
NCI-H460 [1] = test: Induction of apoptosis in human NCI-H460 cells assessed as blebbing at 40 uM up to 6 hrs using 1% DMSO/water compound formulation by Annexin V-FITC/propidium iodide staining based fluorescence microscopic method; assay type: functional, cell-based
HOP-62 [2] = test: Growth inhibition of human HOP62 cells assessed as cell growth at 10 uM after 24 hrs by SRB assay relative to control; assay type: functional; details: HOP-62, 24 h, read-out: Activity
Summary of the method: (§1)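 NCI DTP one-dose screen: cells plated at density set by doubling rate, incubated overnight, then exposed to compound at 10 μM for 24 hours. Growth percentage from protein density at end versus start of experiment, relative to initial cell number.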

Mus musculus [3] = test: Acute toxicity in C57BL/6 mouse assessed as lethargic movement at 20 mg/kg, ip administered as 20% 2HPbetaCD formulation on day 1 followed by redosing with 15 mg/kg, ip on day 14 measured on day 15 post first dose; assay type: organism-based; details: in vivo
Summary of the method: (§2)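 Female/male not stated; C57BL/6 mice received 20 mg/kg IP on day zero in 100 μL of 20% (w/v) 2-HPβCD, then a second 15 mg/kg IP dose on day fourteen. Vehicle controls got 100 μL of 20% 2-HPβCD IP on days 0, 7, 14, 21, 25 and 29. Body weight and behaviour were monitored throughout, with survival plotted Kaplan-Meier.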

HOP-62 [4] = test: Growth inhibition of human HOP62 cells after 24 hrs by SRB assay; assay type: functional; details: HOP-62, 24 h
NCI-H522 [5] = test: Growth inhibition of human NCI-H522 cells after 24 hrs by SRB assay; assay type: functional; details: NCI-H522, 24 h
NCI-H460 [6] = test: Antiproliferative activity against human NCI-H460 cells using 10% 2-HPbetaCD compound formulation after 72 hrs by MTT assay; assay type: functional, cell-based; details: NCI-H460, 72 h
Summary of the method: (§3)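 MTT anti-proliferation on NSCLC lines. Compounds dissolved in DMSO, diluted with water to 1% DMSO, then into growth medium (max 0.032% DMSO on cells); or dissolved in 10% (w/v) 2-HPβCD in water, then diluted (max 0.008% w/w 2-HPβCD in wells; vehicle controls at 0.008%). IC50 = concentration giving 50% loss of viability versus control cells. Cisplatin dissolved in water with stirring.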

HOP-92 = test: Growth inhibition of human HOP92 cells assessed as cell growth at 10 uM after 24 hrs by SRB assay relative to control; assay type: functional; details: HOP-92, 24 h, read-out: Activity; summary of the method: as §1
NCI-H460 [7] = test: Induction of apoptosis in human NCI-H460 cells assessed as morphological changes at 40 uM up to 3 hrs by Annexin V-FITC/propidium iodide staining based fluorescence microscopic method; assay type: functional, cell-based
A549 [8] = test: Growth inhibition of human A549 cells after 24 hrs by SRB assay; assay type: functional; details: A549, 24 h
NCI-H460 [9] = test: Growth inhibition of human NCI-H460 cells assessed as cell growth at 10 uM after 24 hrs by SRB assay relative to control; assay type: functional; details: NCI-H460, 24 h, read-out: Activity; summary of the method: as §1
NCI-H522 [10] = test: Growth inhibition of human NCI-H522 cells assessed as cell growth at 10 uM after 24 hrs by SRB assay relative to control; assay type: functional; details: NCI-H522, 24 h, read-out: Activity; summary of the method: as §1
EKVX = test: Growth inhibition of human EKVX cells after 24 hrs by SRB assay; assay type: functional
NCI-H1975 [11] = test: Antiproliferative activity against human NCI-H1975 cells using 1% DMSO/water compound formulation after 72 hrs by MTT assay; assay type: functional, cell-based; details: NCI-H1975, 72 h; summary of the method: as §3
NCI-H460 [12] = test: Induction of apoptosis in human NCI-H460 cells at 40 uM up to 1 hr using 1% DMSO/water compound formulation by Annexin V-FITC/propidium iodide staining based fluorescence microscopic method; assay type: functional, cell-based
NCI-H460 [13] = test: Induction of apoptosis in human NCI-H460 cells assessed as blebbing at 40 uM after 14 hrs using 10% 2HPbetaCD/water compound formulation by Annexin V-FITC/propidium iodide staining based fluorescence microscopic method; assay type: functional, cell-based
Summary of the method: (§4)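 Annexin V-FITC/propidium iodide staining of H460 cells in 6-well plates. Compound given in 10% (w/v) 2-HPβCD aqueous solution. Imaged at 12, 14, 17 and 20 h with 20× objective as merged transmitted, green and red channels. Controls: 2-HPβCD and cisplatin, 20 h.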

NCI-H322M = test: Growth inhibition of human NCI-H322M cells assessed as cell growth at 10 uM after 24 hrs by SRB assay relative to control; assay type: functional; details: read-out: Activity; summary of the method: as §1
NCI-H226 = test: Growth inhibition of human NCI-H226 cells after 24 hrs by SRB assay; assay type: functional; details: NCI-H226, 24 h
NCI-H460 [14] = test: Induction of apoptosis in human NCI-H460 cells at 40 uM up to 12 hrs using 10% 2HPbetaCD/water compound formulation by Annexin V-FITC/propidium iodide staining based fluorescence microscopic method; assay type: functional, cell-based; summary of the method: as §4
Mus musculus [15] = test: Acute toxicity in C57BL/6 mouse assessed as weight loss at 20 mg/kg, ip administered as 20% 2HPbetaCD formulation on day 1 followed by redosing with 15 mg/kg, ip on day 14 relative to control; assay type: organism-based; details: in vivo
Summary of the method: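 C57BL/6 mice given IP 100 μL of 20 mg/kg (based on 20 g mean mass) in 20% w/v 2-HPβCD on day 0, then 15 mg/kg on day 14. Vehicle mice received 2-HPβCD on days 0, 7, 14, 21, 25 and 29. Body weight, behaviour and survival monitored.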

Bos taurus [16] = organism: Bos taurus; test: Inhibition of ethidium bromide binding to calf thymus DNA assessed as at 13.3 uM using 1% DMSO/water compound formulation by spectrofluorometric method
[17] = Solubility of the compound in 1% DMSO/water solution; assay type: physicochemical; details: buffer
Bos taurus [18] = organism: Bos taurus; test: Binding affinity to calf thymus DNA assessed as increase in viscosity at 10 to 70 uM using 10% 2HPbetaCD/water compound formulation by Ostwald viscometric method
Mus musculus [19] = test: Acute toxicity in C57BL/6 mouse assessed as weight regain at 20 mg/kg, ip administered as 20% 2HPbetaCD formulation measured on day 4 to 14 post dose; assay type: organism-based; details: in vivo; summary of the method: as §2
[20] = Aqueous solubility of the compound in water; assay type: physicochemical; details: buffer
NCI-H460 [21] = test: Antiproliferative activity against human NCI-H460 cells using 1% DMSO/water compound formulation after 72 hrs by MTT assay; assay type: functional, cell-based; details: NCI-H460, 72 h; summary of the method: as §3
A549 [22] = test: Antiproliferative activity against human A549 cells using 1% DMSO/water compound formulation after 72 hrs by MTT assay; assay type: functional, cell-based; details: A549, 72 h; summary of the method: as §3
NCI-H1975 [23] = test: Potency index, ratio of compound cisplatin IC50 to compound IC50 for human NCI-H1975 cells using 1% DMSO/water compound formulation; assay type: functional
Bos taurus [24] = organism: Bos taurus; test: Binding affinity to calf thymus DNA assessed as increase in viscosity at 10 to 70 uM using 1% DMSO/water compound formulation by Ostwald viscometric method
[25] = read-out: LC50 (the source's name)

With `CCc1n(Cc2ccc3ccccc3c2)cc[n+]1Cc1ccc2ccccc2c1.[Br-]` the Activity (NCI-H460 [1]) was “Active”, the growth at 10 µM (HOP-62 [2]) was 11.9% and the Activity (Mus musculus [3]) was “Toxic”. It also gave a GI50 (HOP-62 [4]) of 1420 nM, an LC50 (HOP-62 [4]) of 9360 nM and a TGI (HOP-62 [4]) of 3650 nM. It also gave a GI50 (NCI-H522 [5]) of 303 nM, a TGI (NCI-H522 [5]) of 1440 nM and a CC50 (NCI-H522 [5]; [25]) of 1440 nM. The IC50 (NCI-H460 [6]) was 990 nM, the growth at 10 µM (HOP-92) was -31.4% and the Activity (NCI-H460 [7]) was “inactive”. For the same compound, the GI50 (A549 [8]) was 2590 nM, the TGI (A549 [8]) was 13900 nM and the CC50 (A549 [8]; [25]) was 57900 nM. It also gave a growth at 10 µM (NCI-H460 [9]) of 5.54%, a growth at 10 µM (NCI-H522 [10]) of -25.4% and a GI50 (EKVX) of 766 nM. The LC50 (EKVX) was 35800 nM, the TGI (EKVX) was 5550 nM and the IC50 (NCI-H1975 [11]) was 660 nM. The Activity (NCI-H460 [12]) was “Active”, the Activity (NCI-H460 [13]) was “Active” and the growth at 10 µM (NCI-H322M) was 44.3%. For the same compound, the GI50 (NCI-H226) was 1080 nM, the LC50 (NCI-H226) was 3820 nM and the TGI (NCI-H226) was 3820 nM. The Activity (NCI-H460 [14]) was “inactive”, the Activity (Mus musculus [15]) was 6% and the inhibition (Bos taurus [16]) was “inactive”. For the same compound, the solubility [17] was “Soluble”, the Activity (Bos taurus [18]) was “inactive” and the Activity (Mus musculus [19]) was “Toxic”. The solubility [20] was under 500 µg/mL, the IC50 (NCI-H460 [21]) was 920 nM and the IC50 (A549 [22]) was 2630 nM. For the same compound, the “Ratio IC50” value (NCI-H1975 [23]) was 15 and the Activity (Bos taurus [24]) was “inactive”.
